SMILES strings stand for the structures. The source made the active and inactive calls. The calls are words filed in the database; no cut-off is given here.

Data set [1] relates to Drosophila. Description: Immunosuppressive activity in Drosophila S2 cells expressing att-luc reporter gene assessed as inhibition of peptidoglycan-induced attacin production pre-treated for 1.5 hrs before peptidoglycan stimulation for 8 hrs by luciferase reporter gene assay. It counts as functional. Put shortly: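 S2 cells stably carrying an attacin-promoter luciferase reporter were pre-treated with a concentration series of compound for 1.5 h. They were then stimulated with 100 ng/mL peptidoglycan. After 8 h, cells were lysed and luciferase luminescence was read. IC50 is the concentration lowering signal to 50% of the peptidoglycan-only control. Mean ± SD of four independent experiments.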
In general terms: In a reporter assay the amount or activity of a reporter protein is the signal.

Data set [2] can be described thus: Cytotoxicity against Drosophila S2 assessed as reduction in cell proliferation by WST8 assay. The note with it: Drosophila S2 cells. In outline:
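S2 cells exposed to a concentration series of compound for 24 h; proliferation read by colorimetric WST-8 conversion. CC50 is the concentration reducing proliferation to 50% of DMSO control. Mean ± SD of four independent experiments.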
On the technique in general: Formazan colour is commonly taken as a measure of viable cells.

Data set [3] deals with Drosophila. Description: Selectivity index, ratio of CC50 for Drosophila S2 by WST8 assay to IC50 for immunosuppressive activity in Drosophila S2 cells expressing att-luc reporter gene assessed as inhibition of attacin production. It counts as functional. In outline: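 The ratio is CC50 divided by IC50. CC50 comes from 24 h WST-8 proliferation of S2 cells, relative to DMSO. IC50 comes from 8 h luciferase signal in peptidoglycan-stimulated (100 ng/mL) S2 att-luc reporter cells pre-treated 1.5 h. Both were derived from concentration series.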

Data set [4] deals with Jurkat. Description: Immunosuppressive activity in human Jurkat cells assessed as inhibition of ConA-induced IL2 production at 5 uM pre-treated for 30 mins before ConA stimulation for 12 hrs by immunoassay. It counts as functional, cell-based. In outline:
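ConA was added to a final 25 µg/mL and cells were incubated a further 12 h. Secreted IL-2 in the culture medium was quantified by anti-human IL-2 sandwich immunoassay, in duplicate wells. Mean ± SD of three independent experiments.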

Data set [5] concerns Jurkat. Put plainly: Cytotoxicity against human Jurkat cells assessed as reduction in cell viability at 5 uM by MTT assay. The format is cell-based. Put shortly:
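Jurkat cells pre-incubated 30 min with 5 µM compound or 0.1% DMSO vehicle, then incubated under the same conditions as the IL-2 assay (ConA added, 12 h). Viable cells were measured by MTT assay as percent of control. Mean ± SD of three independent experiments.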

Turning to `CCCCCC(=O)c1c(OC)c(Cl)c(OC)c(Cl)c1OC`, in the data set with Drosophila [1], the IC50 was 18.9 µM. For the same molecule, in data set [2], the CC50 is 148 µM. For the same molecule, the “Ratio CC50/IC50” value in the data set with Drosophila [3] is on record as 7.8.
The matching figures for `CCCC(=O)c1c(O)c(Cl)c(O)c(Cl)c1O`: 21.5 µM, above 100 µM and above 4.7.
In the same order, the values of `CCCC(=O)c1c(OC)c(Cl)c(OC)c(Cl)c1OC` are 20.8 µM, 144 µM and 6.9.
In the same order, the values of `CCCCCC(=O)c1c(O)cc(OC)c(Cl)c1O` are 4.6 µM, 8.7 µM and 1.9.
For `CCCCCC(=O)c1c(O)c(Cl)c(OC)c(Cl)c1O`, in the data set with Drosophila [1], the IC50 worked out at 4.6 µM and the inhibition result is “Dose-dependent effect”. Moreover, the CC50 in data set [2] amounted to 22.5 µM. For the same molecule, the “Ratio CC50/IC50” value with Drosophila [3] was 4.9.
Regarding `CCCCCCCC(=O)c1c(OC)c(Cl)c(OC)c(Cl)c1OC`, the IC50 in the data set on Drosophila [1] amounted to 15.3 µM. Moreover, in data set [2], the CC50 is 51.4 µM. In addition, the “Ratio CC50/IC50” value in the data set with Drosophila [3] amounted to 3.4.
For `CCCCC(=O)c1c(OC)c(Cl)c(OC)c(Cl)c1OC`, in the data set on Drosophila [1], the IC50 was 23.5 µM. In data set [2], the CC50 was determined as 149 µM. Further, the “Ratio CC50/IC50” value with Drosophila [3] stood at 6.3.
Turning to `CCCCCCCCC(=O)c1c(O)c(Cl)c(O)c(Cl)c1O`, the IC50 in the data set with Drosophila [1] was found to be 6.5 µM. Moreover, in data set [2], the CC50 was 82.8 µM. Also, the “Ratio CC50/IC50” value in the data set on Drosophila [3] is reported as 12.7.
On to `CCCCCCC(=O)c1c(OC)c(Cl)c(OC)c(Cl)c1OC`, for which the inhibition result in the data set with Jurkat [4] was “Active”. In the data set with Drosophila [1], the IC50 was found to be 16.8 µM. Also, in data set [2], the CC50 was 140 µM. The “Ratio CC50/IC50” value with Drosophila [3] is 8.3. Moreover, the Activity entry with Jurkat [5] is “Non-toxic”.
Consider `CCCCCC(=O)c1c(O)c(Cl)c(O)c(Cl)c1O`, for which the IC50 with Drosophila [1] turned out to be 9.9 µM. Further, the CC50 in data set [2] is 102 µM. The “Ratio CC50/IC50” value with Drosophila [3] amounted to 10.3.
The matching figures for `CCCCCCc1c(O)c(Cl)c(OC)c(Cl)c1O`: 58.6 µM, above 100 µM and above 1.7.
Turning to `CCCCCC(=O)c1c(O)c(Cl)c(C)c(Cl)c1O`, in the data set on Drosophila [1], the IC50 came out at 3.8 µM. Further, in data set [2], the CC50 is 13.8 µM. In the data set on Drosophila [3], the “Ratio CC50/IC50” value worked out at 3.6.
`CCCCCC(=O)c1c(O)c(Br)c(OC)c(Br)c1O`: the IC50 in the data set on Drosophila [1] came to 3.7 µM. The CC50 in data set [2] worked out at 12.9 µM. Moreover, the “Ratio CC50/IC50” value in the data set on Drosophila [3] is reported as 3.5.
As to `CCCCCCCC(=O)c1c(O)c(Cl)c(O)c(Cl)c1O`, in the data set with Jurkat [4], the inhibition entry was “Active”. In addition, the IC50 with Drosophila [1] was 3.7 µM. Also, the CC50 in data set [2] amounted to 88.5 µM. The “Ratio CC50/IC50” value with Drosophila [3] was found to be 23.9. For the same molecule, the Activity result in the data set on Jurkat [5] is “Non-toxic”.

The IC50 is the midpoint of a concentration-inhibition curve. The CC50 is the concentration giving 50% cytotoxicity.

(Values after ChEMBL document CHEMBL3593197, “Development of novel DIF-1 derivatives that selectively suppress innate immune responses” (Bioorg Med Chem, 2015).)
